Results from ChEMBL document CHEMBL4311965, “Antimicrobial activity of amphipathic α,α-disubstituted β-amino amide derivatives against ESBL - CARBA producing multi-resistant bacteria; effect of halogenation, lipophilicity and cationic character” (Eur J Med Chem, 2019).
In brackets after ≈: the same amount, converted by molar mass.

Assays:
Escherichia coli = test: Antibacterial activity against Escherichia coli ATCC 25922 cultured in MHB medium assessed as no bacterial growth incubated at 37 degC for 24 hrs by microdilution susceptibility test; format: functional; conditions: ATCC 25922, 24 h
Method in brief: (§1)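 Broth microdilution per CLSI M07-A9 with modifications. Inoculum about 2.5–3 x 10⁴ cells/mL in Mueller-Hinton broth, mixed 1:1 with test derivative. DMSO stocks diluted in double-distilled water, final DMSO <1%. Incubation 24 h at 37 °C (20 °C for C. glutamicum). Growth and sterility controls included; oxytetracycline reference.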

[1] = test system: Corynebacterium glutamicum; test: Antibacterial activity against Corynebacterium glutamicum ATCC 13032 cultured in MHB medium assessed as no bacterial growth incubated at 20 degC for 24 hrs by microdilution susceptibility test; format: functional; conditions: ATCC 13032, 24 h; method in brief: as §1
Pseudomonas aeruginosa = test: Antibacterial activity against Pseudomonas aeruginosa PA01 DSM 19880 (ATCC 15692) cultured in MHB medium assessed as no bacterial growth incubated at 37 degC for 24 hrs by microdilution susceptibility test; format: functional; conditions: PAO1 DSM 19880 (ATCC 15692); method in brief: as §1
Staphylococcus aureus = test: Antibacterial activity against Staphylococcus aureus ATCC 9144 cultured in MHB medium assessed as no bacterial growth incubated at 37 degC for 24 hrs by microdilution susceptibility test; format: functional; conditions: ATCC 9144, 24 h; method in brief: as §1
[2] = Aqueous solubility of the compound in DMSO; format: physicochemical
[3] = Selectivity index, ratio of EC50 for hemolytic activity against human RBC to MIC for antibacterial activity against Escherichia coli ATCC 25922; format: toxicity; conditions: human red blood cells (RBC)
Method in brief: (§2)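 Selectivity index is the RBC haemolysis EC50 divided by the MIC against the E. coli or S. aureus reference strain.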

Erythrocyte = test: Hemolytic activity against human RBC incubated for 1 hr; format: cell-based
Method in brief: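 Heparinized human blood washed three times in warm PBS and set to 10% hct. Erythrocytes at 1% v/v final, with compound in PBS (DMSO <1%), shaken 1 h at 37 °C and then centrifuged. Supernatant absorbance read at 405 and 545 nm after PBS background subtraction. Haemolysis taken relative to 1% Triton X-100. Three independent replicates, EC50 averaged.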

HepG2 = test: Cytotoxicity against human HepG2 cells assessed as reduction in cell viability incubated for 4 hrs by CellTiter 96 Aqueous One Solution Reagent based assay; conditions: HepG2, 4 h
Method in brief: (§3)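 HepG2 and MRC-5 cells seeded at 35 000 and 15 000 cells/well respectively, then held overnight at 37 °C, 5% CO₂. Compounds in serum-free MEM Earle's applied for 4 h. MTS reagent (CellTiter 96 AQueous One) added for a further 1 h, absorbance read at 485 nm. Survival expressed relative to medium (negative) and Triton X-100 (positive) controls.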

[4] = Selectivity index, ratio of EC50 for hemolytic activity against human RBC to MIC for antibacterial activity against Staphylococcus aureus ATCC 9144; format: toxicity; conditions: human red blood cells (RBC); method in brief: as §2
MRC5 = test: Cytotoxicity against human MRC5 cells assessed as reduction in cell viability incubated for 4 hrs by CellTiter 96 Aqueous One Solution Reagent based assay; conditions: MRC5, 4 h; method in brief: as §3

| SMILES | MIC (Escherichia coli) [µg/mL] | MIC [1] [µg/mL] | MIC (Pseudomonas aeruginosa) [µg/mL] | MIC (Staphylococcus aureus) [µg/mL] | solubility [2] | selectivity ratio [3] | EC50 (Erythrocyte) [µg/mL] | EC50 (HepG2) [µg/mL] | selectivity ratio [4] | EC50 (MRC5) [µg/mL] |
| --- | --- | --- | --- | --- | --- | --- | --- | --- | --- | --- |
| N#CC(Cc1cc(Br)cc(Br)c1)(Cc1cc(Br)cc(Br)c1)C(=O)NCCN | > 64 | > 64 | > 64 | > 64 |  |  |  |  |  |  |
| N#CC(Cc1ccccc1F)(Cc1ccccc1F)C(=O)NCCN | 64 (≈ 186 µM) | 16 (≈ 46.6 µM) | > 64 | > 64 | Soluble | 3 | 190 (≈ 553 µM) | > 64 |  |  |
| NCCNC(=O)C(CN)(Cc1ccccc1Br)Cc1ccccc1Br | 64 (≈ 136 µM) | 8 (≈ 17 µM) | 64 (≈ 136 µM) | 64 (≈ 136 µM) | Soluble | 4 | 271 (≈ 578 µM) | 48 (≈ 102 µM) | 4 | 56 (≈ 119 µM) |
| N#CC(Cc1ccccc1Br)(Cc1ccccc1Br)C(=O)NCCN | 32 (≈ 68.8 µM) | 32 (≈ 68.8 µM) | > 64 | 16 (≈ 34.4 µM) | Soluble | 7 | 211 (≈ 454 µM) | 26 (≈ 55.9 µM) | 13 | 32 (≈ 68.8 µM) |
| N#CC(Cc1ccccc1C(F)(F)F)(Cc1ccccc1C(F)(F)F)C(=O)NCCN | 16 (≈ 36.1 µM) | 8 (≈ 18 µM) | 32 (≈ 72.2 µM) | 16 (≈ 36.1 µM) | Soluble | 6 | 89 (≈ 201 µM) | 24 (≈ 54.1 µM) | 6 | 27 (≈ 60.9 µM) |
| NCCNC(=O)C(CN)(Cc1cccc2ccccc12)Cc1cccc2ccccc12 | 16 (≈ 38.9 µM) | 2 (≈ 4.86 µM) | 16 (≈ 38.9 µM) | 4 (≈ 9.72 µM) | Soluble | 6 | 90 (≈ 219 µM) |  | 23 | 9 (≈ 21.9 µM) |
| N#CC(Cc1ccc(C(F)(F)F)cc1)(Cc1ccc(C(F)(F)F)cc1)C(=O)NCCN | 16 (≈ 36.1 µM) | 8 (≈ 18 µM) | 64 (≈ 144 µM) | 32 (≈ 72.2 µM) | Soluble | 11 | 178 (≈ 401 µM) | 23 (≈ 51.9 µM) | 6 | 18 (≈ 40.6 µM) |
| N#CC(Cc1c(F)cccc1F)(Cc1c(F)cccc1F)C(=O)NCCN | > 64 | > 64 | > 64 | > 64 | Soluble |  |  | > 64 |  |  |
| NCCNC(=O)C(CN)(Cc1ccccc1F)Cc1ccccc1F | > 64 | > 64 | > 64 | > 64 | Soluble |  |  | > 64 |  |  |
| CN(C)[C@@H]1C(O)=C(C(N)=O)C(=O)[C@@]2(O)C(O)=C3C(=O)c4c(O)cccc4[C@@](C)(O)[C@H]3[C@H](O)[C@@H]12.Cl [OXYTETRACYCLINE HYDROCHLORIDE] | 2.5 | 0.65 | 20 | 0.65 |  |  |  | > 64 |  |  |
| N#CC(Cc1ccc(F)c2ccccc12)(Cc1ccc(F)c2ccccc12)C(=O)NCCN | 4 (≈ 9.02 µM) | 2 (≈ 4.51 µM) | 32 (≈ 72.2 µM) | 4 (≈ 9.02 µM) | Soluble |  | > 500 | 12 (≈ 27.1 µM) |  | 4 (≈ 9.02 µM) |
| NCCNC(=O)C(CN)(Cc1cc(F)cc(F)c1)Cc1cc(F)cc(F)c1 | > 64 | 64 (≈ 167 µM) | > 64 | > 64 | Soluble |  | 228 (≈ 595 µM) | > 64 |  |  |
| N#CC(Cc1cc(F)cc(F)c1)(Cc1cc(F)cc(F)c1)C(=O)NCCN | > 64 | 32 (≈ 84.4 µM) | > 64 | > 64 | Soluble |  | 208 (≈ 548 µM) | > 64 |  |  |
| NCCNC(=O)C(CN)(Cc1c(F)cccc1F)Cc1c(F)cccc1F | > 64 | > 64 | > 64 | > 64 | Soluble |  |  | > 64 |  |  |
